# Ecoli WT expand – blocks growth of wild type E. coli BW25113. 0.15% of 98,000 active. growth inhibition, % at 100 µM. OD600 absorbance;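 active = growth inhibition above about 50% at one test dose, limit read from the data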;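 note: growth measured after 20 h incubation at 37 °C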
# CYP2C9 activ – CYP2C9 (human) activation. activation factor at 5 µM. AID 1024. recombinant CYP2C9, luciferin-H conversion, luminescence; stronger effect = higher value; factor 1 = untreated enzyme, 0 = blocked. 1.4% of 96,000 active. P11712;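 active = activation factor of 2 or more for CYP2C9 at a 5 µM dose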;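 note: 0 = sulfaphenazole-blocked wells and 1 = vehicle-only wells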
# Ecoli tolC – growth inhibitors of E. coli BW25113 tolC mutant | growth inhibition, % at 10 µM (by protocol) | OD615 | AID 573 | 2.2% of 65,000 active;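 active = growth inhibition at or above a cutoff equal to the mean over every tested compound plus 3 SD, cut at about 60% in these data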;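 note: growth measured after 20 h incubation at 37 °C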
#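 Material: E. coli BW25113 ΔtolC::kan, tolC deletion mutant strain. Measure: percent growth inhibition. Schedule: 37 °C, 20 h exposure. Doses: single-point testing at 10 µM. Signal: A615 absorbance measurement. Buffer or medium: kanamycin-containing LB broth (50 µg/mL).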
# CYP2C19 act – activators of human cytochrome P450 2C19; 96,000 tested, under 10 active; activation factor at 5 µM; recombinant CYP2C19, luciferin-H EGE luminescence; stronger effect = higher value; 0 = fully inhibited enzyme, 1 = untreated enzyme;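 active = activation factor of at least 2 at 5 µM in the primary screen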;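 note: 0 = wells with 2.5 mM tranylcypromine and 1 = vehicle-only wells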
# Target sequence (P33261 whole entry, looked up): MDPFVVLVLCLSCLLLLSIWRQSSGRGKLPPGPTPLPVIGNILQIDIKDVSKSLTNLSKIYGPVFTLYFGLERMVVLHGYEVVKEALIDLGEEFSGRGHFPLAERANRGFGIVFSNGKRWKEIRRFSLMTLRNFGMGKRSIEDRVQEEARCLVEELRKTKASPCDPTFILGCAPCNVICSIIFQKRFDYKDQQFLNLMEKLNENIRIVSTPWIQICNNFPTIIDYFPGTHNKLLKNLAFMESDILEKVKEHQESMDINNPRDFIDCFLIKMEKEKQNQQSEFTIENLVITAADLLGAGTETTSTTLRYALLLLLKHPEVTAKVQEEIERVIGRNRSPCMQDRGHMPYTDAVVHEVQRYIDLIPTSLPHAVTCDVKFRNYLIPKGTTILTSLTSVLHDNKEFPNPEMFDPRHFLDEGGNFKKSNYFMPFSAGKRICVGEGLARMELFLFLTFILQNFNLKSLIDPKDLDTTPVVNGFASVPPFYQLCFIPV
# CYP2C19 inh – human CYP2C19 inhibition | inhibition, % at 5 µM | AID 778 | 21% of 96,000 active | CYP2C19 Supersomes, luciferin-H EGE luminescence, 30 min;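 active = CYP2C19 inhibition above a set limit at 5 µM in the primary screen, cut at about 50% in these data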;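 note: plate controls were negative control wells for no effect and 2.5 mM tranylcypromine positive control for full effect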
# CYP2C9 inhib – human CYP2C9 inhibition; CYP2C9 Supersomes, luciferin-H conversion, luminescence; inhibition, % at 5 µM; 20% of 96,000 active;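 active = blocking of liver enzyme CYP2C9 beyond about 50% at 5 µM, limit read from the data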
# Numbers without * were called inactive; . = not tested or not shown. The list is not random: actives were taken first. Their share in the collection is about 29%.
SMILES,Ecoli WT expand,CYP2C9 activ,Ecoli tolC,CYP2C19 act,CYP2C19 inh,CYP2C9 inhib
O=C(CSc1nnnn1C1CCCCC1)NCc1ccc2c(c1)OCO2,4,0.1,6,0.1,92*,92*
COc1ccccc1C1C(C(=O)c2sc(C)nc2C)=C(O)C(=O)N1CCN1CCOCC1 (stereo not drawn),1,1.1,-14,1,-4,-8
O=C(CCC(=O)N(CC(=O)NC1CCCC1)C1CCCC1)Nc1ccccn1,0,0.9,-14,0.8,24,13
COc1ccc(O)c(C(=O)c2cnc3onc(C)c3c2)c1,2,0.6,-13,0.2,83*,38
CN(C)C(=O)c1ccc(NC(=O)c2cncc(Br)c2)cc1,-4,.,-6,.,.,.
CCc1c(C)nc2ncnn2c1N1CCC(C(=O)Nc2ccc(C)cc2)CC1,-3,0.4,12,0.7,29,59*
Cc1csc(SCC(=O)Nc2ccc(S(=O)(=O)N3CCCC3)cc2)n1,12,0.1,25,0.4,65*,94*
Cc1ccc(-c2nn(C)c(=O)c3ccccc23)cc1S(=O)(=O)N1CCOCC1,.,.,2,.,.,.
Cc1ccc(S(=O)(=O)Nc2nonc2C)cc1,4,0.9,-29,1.1,-10,13
COc1ccccc1NC(=O)CSc1nc(N)cc(N)n1,6,1.7,10,0.3,72*,-73
O=C(NCc1cccs1)c1csc2ccccc12,8,1.3,19,0.1,85*,-31
Cc1occc1C(=O)NCCCc1ccccc1,6,0.7,-4,0.6,40,26
COc1ccccc1-c1cc(C(=O)Nc2c(C)n(C)n(-c3ccccc3)c2=O)no1,-2,2.6*,10,1,-1,-159
Cc1ccc2nc(NC(=O)C3CCCN(S(=O)(=O)c4cccc5nsnc45)C3)sc2c1 (stereo not drawn),-1,0.5,52,0.5,50,52*
Nc1ccc(Sc2nnnn2-c2ccccc2)c(Cl)c1,3,1.1,15,0.1,93*,-7
CCOc1ccc(N(CC(=O)Nc2ccc3c(c2)OCCO3)S(=O)(=O)c2c(C)noc2C)cc1,0,0.9,-3,1,0,8
COc1ccc(OCCOCCN2CCOCC2)cc1,-6,1,.,0.9,10,4
COc1cccc(C2CC(c3ccc(C)cc3)n3nc(N)nc3N2)c1 (stereo not drawn),7,1,18,0.8,16,-1
COc1ccc(S(=O)(=O)N2Cc3ccccc3CC2C(=O)Nc2ccc3c(c2)OCO3)cc1 (stereo not drawn),-2,0.4,.,0.2,85*,62*
COc1cc(S(=O)(=O)N(Cc2ccc(C)cc2)Cc2ccco2)ccc1-n1cnnn1,-6,0.5,.,0.4,64*,53*
CCOC(=O)C(CC)Sc1nc(N)c(NC(=O)c2ccc(OC)c(OC)c2)c(=O)[nH]1 (stereo not drawn),0,1,-11,1,0,0
CCc1ccccc1S(=O)(=O)Cc1ccc(C(=O)NC(C)C)o1,.,.,-8,.,.,.
COc1ccc(OC)c(NC(=O)CSc2nnc(CNc3ccc(F)cc3)o2)c1,1,1,4,0.4,56*,1
COC(=O)c1cccc(NC(=O)c2cc3sccc3n2C)c1,-3,0.5,9,0.2,77*,53*
Oc1ccccc1C(=S)N1CCCCC1,4,0.8,-9,0.2,78*,18
SMILES,Ecoli WT expand,CYP2C9 activ,Ecoli tolC,CYP2C19 act,CYP2C19 inh,CYP2C9 inhib
O=C(NCCNc1ccc([N+](=O)[O-])cc1C(F)(F)F)c1ccccc1F,6,1.1,.,0.1,92*,-6
O=C(NCCSCc1ccco1)Nc1ccccc1,17,0.7,8,0.2,79*,25
CCOC(=O)NC1(NC2CCCCC2)Oc2ccccc2O1,38,0.4,1,0.7,34,57*
Cc1sc2ncnc(Sc3nnnn3-c3ccccc3)c2c1C,-6,0.8,19,0.4,56*,23
Cc1cccc(N(C)S(=O)(=O)c2cccc3nsnc23)c1,4,1.7,9,0.4,64*,-70
CN1CCC(=NNC(=O)C(=O)NC(C)(C)C)CC1,2,0.4,.,0.7,31,55*
c1ccc(OCCOc2ccccc2-c2nnco2)cc1,2,0.2,4,0.1,91*,75*
Fc1ccc(CSc2nncn2NC/C=C/c2ccccc2)cc1,7,0.8,.,0.3,69*,25
COC(=O)C1=C(O)/C(=C\c2ccc(CNC(=O)C(=O)Nc3ccc(C)cc3)o2)N=C1C,-6,0.1,.,0.4,59*,88*
O=C(COc1ccc(Br)cc1)N1CCCCCC1,.,0.7,4,0.1,94*,31
Nc1ccc(N2CCN(C(=O)c3ccco3)CC2)cc1,6,0.8,.,0.6,44,18
O=C(C1CCN(S(=O)(=O)c2cccc3cccnc23)CC1)N1CCN(C2CCCC2)CC1,.,.,-7,.,.,.
COc1ccc(NC(=O)CN2CCCC(C)C2)c([N+](=O)[O-])c1 (stereo not drawn),21,1,.,0.8,18,4
COc1ccc2c(c1)N(C)C(=O)CC(c1ccccc1)=N2,0,0,8,0.1,94*,98*
COCCNS(=O)(=O)c1ccc(F)c(OC)c1,-8,1.1,.,0.9,10,-10
COC(=O)c1ccccc1NC(=O)C1CC(=O)N(C2CCCCC2)C1 (stereo not drawn),-13,0.4,8,0.3,66*,59*
COc1cc(OC)cc(C(=O)N2CCN(C3CCN(Cc4ccccc4)CC3)CC2)c1,-2,1.3,.,1,-4,-32
COc1ccc(-n2c(SCC(=O)N3CCCCC3C)nnc2-c2cccnc2)cc1 (stereo not drawn),5,0.6,-12,0.6,42,43
COc1ccc(-c2noc(C3CCCN(C(=O)c4cccs4)C3)n2)cc1 (stereo not drawn),-5,0.1,52,0.1,85*,89*
CN(C)C=Nc1ncc2c([nH]c3ccccc32)c1C#N,5,0.5,7,0.4,63*,50
CCNc1nc2nonc2nc1NCC,10,2.6*,1,1.1,-14,-160
CCc1ccc(-n2c(O)cnc2Nc2nc(C)cc(C)n2)cc1,6,0.8,4,0.9,8,17
COc1ccccc1NC(=O)c1ccccc1NS(C)(=O)=O,11,0.8,5,1,-2,19
O=C(CCCOc1ccccc1)Nc1nnc(C2CCCO2)s1 (stereo not drawn),-11,0.4,-4,0.4,64*,56*
O=C(O)C1CCCCC1C(=O)NC1CCCCC1 (stereo not drawn),-4,1.2,-19,1.2,-20,-16
Cc1cccc(NS(=O)(=O)c2cc(C(=O)N3CCc4ccccc4C3)ccc2Cl)c1C,-10,0.4,.,0.6,36,58*
COc1ccc(OC)c(NC(=O)Cc2coc3cc(C)cc(C)c23)c1,-14,0.4,.,0.2,75*,55*
CCOc1cc(N2CCOCC2)c(OCC)cc1NC(=O)C(NC(=O)c1ccco1)C(C)C (stereo not drawn),2,1,-8,0.9,10,-2
CC1CCCCN1C(=O)Cc1ccc(Cl)cc1 (stereo not drawn),5,0.7,11,0,96*,31
